Reference: ChEMBL document CHEMBL4513216, “Probing the Open Global Health Chemical Diversity Library for Multistage-Active Starting Points for Next-Generation Antimalarials” (ACS Infect Dis, 2020)

test: Toxicity liver stage against HepG2, at 10uM; assay type: cell-based; set-up: test concentration 10 uM, cell line HepG2-A16-CD81EGFP; details: human, HepG2-A16-CD81EGFP cells; read-out: INHIBITION
Summary of the method: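 Uninfected HepG2-A16-CD81EGFP cells, 3 × 10^3 per well, 1536-well, plated on prespotted compound at 10 μM final, parasite-free screening media added to match infected plates; puromycin 10 μM positive, DMSO 0.5% negative; run in parallel with 48 h PbLuc assay at 37 °C, 5% CO2; viability by CellTiter-Glo luminescence, normalized to controls.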

Row | SMILES | cytotoxicity at 10 µM
1 | CCc1ocnc1C(=O)N1CCCC1c1noc(C)n1 (stereo unspecified) | -8.77%
2 | CC(=O)c1cccc(-c2nc3c([nH]2)CCNC3)c1F | -50.5%
3 | O=C(Cc1noc2ccccc12)N1CCC(Nc2cccnn2)CC1 | -7.85%
4 | CCc1[nH]c2ccc(CNC(=O)c3cnc(N)nc3C)cc2c1C | -3.56%
5 | CC(=O)NCCC1CCCCN1C(=O)c1cccc(CCC(C)(C)O)c1 (stereo unspecified) | 4.13%
6 | O=C(CN1CCOC(CNc2cccnn2)C1)N1CCCCC1 (stereo unspecified) | 5.18%
7 | O=C1CC[C@@H]2[C@@H](CCN2Cc2ccncc2)N1c1ccccc1 | -1.88%
8 | CC(=O)N1CCc2c(nc(-c3ccccn3)nc2N(C)CC(O)CO)C1 (stereo unspecified) | -12.2%
9 | CC1(C)CNC(=O)c2nc(C3CCN(C(=O)C4CC4)CC3)[nH]c2C1 | 2.26%
10 | CCNC(=O)[C@@H]1C[C@H](N)CN1Cc1ccc(-c2cc[nH]n2)o1 | -47.6%
11 | NCCn1cc(C(=O)NCc2ccccc2Cn2cccn2)nn1 | 3.41%
12 | Cc1noc(C)c1Cc1nc(N(C)C)no1 | 9.21%
13 | O=S(=O)(N1CCOCC1)N1CCc2sccc2C1 | -92.3%
14 | CC(=O)N1CCN(C2CCc3ccccc32)CC1 (stereo unspecified) | -44.7%
15 | Cc1n[nH]c2c1C(c1cccnc1)SCC(=O)N2 (stereo unspecified) | -7.46%
16 | CSc1ncccc1C(=O)N1CCC(c2nc3c(C)cccc3[nH]2)CC1 | -20%
17 | CC(C)(C)c1nc(CN2CCC3(CCCO3)CCC2=O)no1 (stereo unspecified) | -4.57%
18 | CSCCC(NC(N)=O)C(=O)N1CCC(Cc2ccccc2)CC1 (stereo unspecified) | 1.28%
19 | COc1ccc(CN(C)Cn2cc(C)n(-c3cc(C)on3)c2=O)cc1 | 3.36%
20 | COc1cccc2c1OCC(C(=O)N1CCC(N3CCSCC3)CC1)C2 (stereo unspecified) | 2.24%
21 | Cc1ccc(CN2C[C@@H]3CCCO[C@@H]3[C@H](N(C)Cc3ccco3)C2)s1 | 3.88%
22 | Cc1cccc(NC(=O)N2CCN(Cc3noc(C4CC4)n3)CC2)c1 | -10.1%
23 | CC(=O)Nc1nc(CN2CCCCC2Cn2cncn2)cs1 (stereo unspecified) | 1.12%

Row | SMILES | cytotoxicity at 10 µM
24 | CC(C)Nc1ncnc2c1CCN(C(=O)c1ccc[nH]1)CC2 | -77.6%
25 | Cc1cccc(-c2nc(CN3CCCCC3Cn3cncn3)no2)c1 (stereo unspecified) | -3.2%
26 | Cc1nc(CN2C[C@@H]3CN(C(=O)C4(C#N)CC4)C[C@@H]3C2=O)cs1 | -70.7%
27 | CN(C)C(=O)Cn1c2c(ccc1=O)CC(NCc1ccoc1)CC2 (stereo unspecified) | 16.5%
28 | COc1cc(C(=O)N(C2CC2)C2CC(=O)NC2=O)ccc1C (stereo unspecified) | -3.58%
29 | CN(CCN1CCOCC1)C(=O)CCc1ccc(C(F)(F)F)cc1 | -1.3%
30 | CN(Cc1ccncc1)C(=O)CCNS(=O)(=O)c1cccnc1 | 0.541%
31 | Cc1cnn(C2CN(CC(O)COc3ccc(C#N)cc3)C2)c1 (stereo unspecified) | 1.81%
32 | CN1CCN(C)C(CNC(=O)N(C)Cc2ccccc2Cl)C1 (stereo unspecified) | 0.339%
33 | CCOCC1CN(S(=O)(=O)N(C)C)Cc2cnn(C)c21 (stereo unspecified) | -4.2%
34 | Cn1cnc(S(=O)(=O)NCC2(O)CCOc3ccccc32)c1 (stereo unspecified) | 12%
35 | Cn1ncc2c1CN(C(=O)Cc1ccccn1)CC2COCC1CC1 (stereo unspecified) | -73.6%
36 | O=C(N1CCC(Oc2ccncc2)CC1)C1(c2ccc(F)cc2)CC1 | -7.66%
37 | CCc1nc(CN(C(C)=O)C2CCN(Cc3csc(C)n3)C2)no1 (stereo unspecified) | -12.8%
38 | COc1cc(OC)c(CNC(=O)NCC(=O)N(C)C)c(OC)c1 | 3.27%
39 | CCN(C)c1ncnc2c1CCN(Cc1csc(C)n1)CC2 | -1.13%
40 | COc1cc2nc(NCCNS(C)(=O)=O)cc(C)c2cc1OC | -1.08%
41 | CNc1nc(C2CCCN(C(=O)CNC(C)=O)C2)nc2c1CN(C)CC2 (stereo unspecified) | -10.9%
42 | COC(=O)CCC(=O)N(Cc1ccc2cc[nH]c2c1)C1CC1 | -3.4%
43 | CCNc1cc2c(nn1)CCN(C(=O)C1Cc3ccccc3O1)C2 (stereo unspecified) | -9.32%
44 | CCOc1ncccc1C(=O)N(C)C1CCN(c2ccccn2)CC1 | -18.7%
45 | CC(C)c1ccc(OCCNC(=O)N2CCS(=O)(=O)CC2)cc1 | -5.54%
46 | CN1CCCN(C(=O)c2nc3c(n2C)CCN(c2ncccn2)C3)CC1 | -9.18%

Row | SMILES | cytotoxicity at 10 µM
47 | CCC1(CO)CCCN(C(=O)c2ccc(N3CCN(C)CC3)cc2)C1 (stereo unspecified) | -4.71%
48 | COc1nccc(N2CCN(Cc3ccc(C)cc3)C(=O)C2)c1C#N | -16.5%
49 | CCN(C)C(=O)Nc1cc(F)c(OC)cc1F | -10.4%
50 | CC(c1ccco1)N(C(=O)Cn1nc2n(c1=O)CCCCC2)C1CC1 (stereo unspecified) | -6.17%
51 | CC(C)C(=O)NS(=O)(=O)CCc1ccccc1 | 0.67%
52 | Cc1ccc(CN(C)C(=O)Cn2nc(-c3ccc(F)cc3)oc2=O)cc1 | -20.6%
53 | CCOc1cccc2c1OCC(C(=O)NS(=O)(=O)Cc1ccccc1)=C2 | -7.22%
54 | CCCOc1ccc(CNc2cncc(-n3cccn3)n2)cc1 | 11.7%
55 | Cc1nn(C)c(C)c1CNCc1cccnc1N1CCOCC1 | -138%
56 | O=C(NCC1CCCCC1)N1C[C@@H]2C[C@@H]1CN2 | -7.78%
57 | CCc1cnc(N2C[C@@H]3C[C@H](C(=O)NCC(C)C)[C@H](C2)O3)nc1 | 12%
58 | COc1ccc(CN2CCC3(CC2)C(C(=O)O)CC(=O)N3C)cc1Cl (stereo unspecified) | -5.66%
59 | CCc1c(C(=O)N2CCNC(=O)C2)cnn1C(C)(C)C | -20.3%
60 | CC(NCc1ccsc1)c1ccc2c(c1)NC(=O)CO2 (stereo unspecified) | -7.6%
61 | Cc1ccc(C(C)NC(=O)N2CCN(C(=O)CC(F)(F)F)CC2)o1 (stereo unspecified) | 43.3%
62 | Cc1cn2nc(N3CCCCC3Cn3cccn3)sc2n1 (stereo unspecified) | -1.14%
63 | CN(Cc1cncnc1)[C@H]1CN(Cc2ccco2)[C@@H]2CCCO[C@@H]21 | -78.7%
64 | COc1c[nH]c(C(=O)N2CCN(c3cccc(Cl)c3)CC2)cc1=O | -1%
65 | COc1ccc(CCC(C)Nc2cccc(SC)c2)cc1 (stereo unspecified) | -1.11%
66 | COCCNC(=O)CCNc1ccc(Cl)cn1 | -5.22%
67 | Cn1ccc(C(=O)NCc2ccc(CN3CCCC3)cc2)cc1=O | -13.5%
68 | CN1CCCCC1c1nc(Cc2cccc(F)c2)no1 (stereo unspecified) | -161%
69 | Cc1cc(CN2CCN(C(=O)C(C(C)C)n3cncn3)CC2)on1 (stereo unspecified) | 2.35%

Row | SMILES | cytotoxicity at 10 µM
70 | Cc1nccn1-c1ncccc1NC(=O)CCOCC(C)C | -2.59%
71 | COCCn1cc(C(=O)N2CCCC2c2ccccc2C)ccc1=O (stereo unspecified) | 7.69%
72 | c1ccc(N2CCc3ncnc(C4CC4)c3CC2)nc1 | -157%
73 | Cc1cc(CN2CCCC(C)(CO)C2)ccc1F (stereo unspecified) | -20.4%
74 | CCN(CC)c1ccc(C(=O)N(C)Cc2c(C)noc2C)cn1 | -5.38%
75 | CC(NCc1c(C(C)C)nn(C)c1N1CCOCC1)C(N)=O (stereo unspecified) | -5.23%
76 | Cc1ccc(CNCC2Cn3nncc3CO2)s1 (stereo unspecified) | -99.4%
77 | CCCn1ccnc1SCCNS(=O)(=O)c1ccccc1 | -12.8%
78 | COc1cccc2ccc(CN3CCN(c4ncccn4)CC3)nc12 | -2.13%
79 | CCOc1ncccc1C(=O)NC1CC(=O)N(CC(F)(F)F)C1 (stereo unspecified) | 4.43%
80 | Cc1ccc(NC(=O)N(C)C)c(C(=O)OCC(=O)NC2CCCC2)c1 | -8.03%
81 | COc1ccc(CNc2cc(-c3nc(C)no3)ccn2)c(OC)c1 | 9.07%
82 | CN(CCC(O)c1ccccc1)Cc1ccccc1C#N (stereo unspecified) | 6.87%
83 | Cc1nc(CN2CCCC(CCNS(C)(=O)=O)C2)c[nH]1 (stereo unspecified) | -10.2%
84 | N#Cc1cnc2cc(F)cc(F)c2c1NC1CCN(CC(N)=O)CC1 | 0%
85 | NS(=O)(=O)c1ccc(NCc2ccco2)c2ncccc12 | -153%
86 | COc1ccc(-c2cn[nH]c2)cc1CNC1CCCC1 | -45.3%
87 | O=C(CN1CCOc2ccc(Cl)cc21)NCCCn1cccn1 | -0.174%
88 | CC(C)c1cnc(N2C[C@H](CO)C[C@H](CN3CCOCC3)C2)nc1 | -7.45%
89 | CC(C)(C)c1cn(C[C@H]2CC3CCN2C[C@@H]3C(=O)NC2CC2)nn1 (stereo partly specified) | 9.46%
90 | Cc1ccc(C(N)=O)c(N2C[C@H]3OC(=O)N(C4CCCC4)[C@H]3C2)n1 | 5.54%
91 | Cc1c(CNCc2nn(-c3ccccc3)c3c2CCC3)cc(C#N)n1C | 13.3%
92 | Cc1cccc(CN2C[C@@H]3CN(Cc4ccoc4)CCO[C@@H]3C2)n1 | 6.53%

Row | SMILES | cytotoxicity at 10 µM
93 | CN(CC(=O)c1ccc2[nH]c(=O)[nH]c2c1)Cc1ccc2c(c1)OCO2 | 5.34%
94 | CCC(CNC(=O)Nc1cnn(CC)c1)N1CCCC1 (stereo unspecified) | -1.47%
95 | CN(CC1(CO)CCC1)c1nc2c(c(=O)[nH]1)Cc1ccccc1OC2 | -17.2%
96 | Cc1noc(NCc2ccc(F)cc2)n1 | -5.92%
97 | CC(C)Cc1cc(NC(=O)c2ccc[nH]2)n(C)n1 | -6.56%
98 | Cc1ncccc1NC(=O)[C@@H]1CCO[C@@H]2CCN(c3ccccc3)C[C@@H]21 | 6.7%
99 | CN(CC(=O)Nc1cnn(-c2ccccc2S(C)(=O)=O)c1)C1CC1 | 0.315%
100 | CCC(C)Oc1ccc(CNCCNC(C)=O)cc1OC (stereo unspecified) | -8.09%
101 | O=C(CO)N1CCCC2(CCN(c3ccsc3)C2=O)C1 (stereo unspecified) | -66.8%
102 | COc1ccc2c(c1)OC1(CCN(Cc3ccc(F)cc3)CC1)CC2=O | 9.09%
103 | C1CCC(c2nc3c(c(N4CCN5CCCC5C4)n2)CCNCC3)C1 (stereo unspecified) | -1.1%
104 | COc1ccccc1OCCCN1CCNC1=O | 1.5%
105 | Cn1c(C(F)(F)F)nn(CCNC(=O)CCc2ccccc2)c1=O | 10.7%
106 | CCN(CC(=O)NCc1nc(C2CC2)no1)Cc1ccc(Cl)cc1 | -2.29%
107 | CN(Cc1ccccc1Br)C(=O)Cn1nc(-c2ccc(F)cc2)oc1=O | 9.46%
108 | NC(=O)N1CCCN(C2CCCCc3ccccc32)CC1 (stereo unspecified) | -43.9%
109 | O=C1COC2(CCN(Cc3ccco3)CC2)CN1Cc1cccnc1 | -4.25%
110 | COc1ccc(CC2CN(C(=O)c3coc(C)n3)CCO2)cc1 (stereo unspecified) | 3.8%
111 | O=C(c1ccncc1)N1CCC(Cc2cnc3[nH]ccc3c2)CC1 | -1.86%
